Data reported in ChEMBL document CHEMBL4400512, “Searching for new agents active against Candida albicans biofilm: A series of indole derivatives, design, synthesis and biological evaluation” (Eur J Med Chem, 2019).
≈ marks a conversion by molar mass, not a printed value.

Key:
[1] = system: Candida albicans; experiment: Antibiofilm activity against Candida albicans ATCC 10231 assessed as inhibition of mature biofilm formation by XTT reduction assay; type: functional
Summary of the method: (§1)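 Biofilm assay after Pierce et al., with compound applied either during biofilm formation or to 24 h pre-formed (mature) biofilm. Read-out is metabolic activity of cells in the biofilm by XTT reduction. BMIC50 is the lowest concentration giving a 50% drop relative to untreated growth control. Tested in triplicate, at least two experiments on separate dates; median reported.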

[2] = system: Candida albicans; experiment: Antibiofilm activity against Candida albicans ATCC 10231 assessed as inhibition of biofilm formation by XTT reduction assay; type: functional; summary of the method: as §1
[3] = system: Candida albicans; experiment: Antifungal activity against planktonic form of Candida albicans ATCC 10231 by broth microdilution method; type: organism-based; conditions: in vitro
Summary of the method: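 CLSI M27-A3 broth microdilution. Cells grown on Sabouraud dextrose agar at 35°C for 24 h; final inoculum 1×10^3–5×10^3 cells/mL. Compounds from DMSO stocks, final DMSO below 1%, final range 256–0.25 µg/mL. Controls were DMSO 1% and fluconazole reference. MIC50 is the lowest concentration giving ≥50% growth inhibition. Three independent experiments in duplicate; median reported.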

[4] = system: Candida albicans; experiment: Antibiofilm activity against Candida albicans PMC 1042 assessed as inhibition of mature biofilm formation by XTT reduction assay; type: functional
Summary of the method: (§2)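 Biofilm method of Pierce et al. Biofilms were treated either during formation or once mature (24 h preformed). Metabolic activity of the cells within the biofilm was read by XTT reduction. BMIC50 is the lowest concentration giving a 50% drop in metabolic activity versus the untreated growth control. At least two experiments on separate dates, triplicate, reported as median.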

[5] = system: Candida albicans; experiment: Antibiofilm activity against Candida albicans PMC 1042 assessed as inhibition of biofilm formation by XTT reduction assay; type: functional; summary of the method: as §2
[6] = system: Candida albicans; experiment: Antifungal activity against planktonic form of Candida albicans PMC 1042 by broth microdilution method; type: organism-based; conditions: in vitro
Summary of the method: (§3)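 Broth microdilution per CLSI M27-A3 and M27-S4. Strains were grown on Sabouraud dextrose agar at 35°C for 24 h. Final inoculum 1×10^3–5×10^3 cells/mL. Compounds were dissolved in DMSO (final <1%); 1% DMSO served as control. Final range 256–0.25 µg/mL. MIC50 is the lowest concentration giving ≥50% growth inhibition. Three independent experiments in duplicate, median; fluconazole as reference.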

[7] = system: Candida albicans; experiment: Antibiofilm activity against Candida albicans PMC 1082 assessed as inhibition of mature biofilm formation by XTT reduction assay; type: functional; summary of the method: as §2
[8] = system: Candida albicans; experiment: Antibiofilm activity against Candida albicans PMC 1082 assessed as inhibition of biofilm formation by XTT reduction assay; type: functional; summary of the method: as §2
[9] = system: Candida albicans; experiment: Antifungal activity against planktonic form of Candida albicans PMC 1082 by broth microdilution method; type: organism-based; conditions: in vitro; summary of the method: as §3
[10] = system: Candida albicans; experiment: Antibiofilm activity against Candida albicans ATCC 10261 assessed as inhibition of mature biofilm formation by XTT reduction assay; type: functional; summary of the method: as §2
[11] = system: Candida albicans; experiment: Antibiofilm activity against Candida albicans ATCC 10261 assessed as inhibition of biofilm formation by XTT reduction assay; type: functional; summary of the method: as §2
[12] = system: Candida albicans; experiment: Antifungal activity against planktonic form of Candida albicans ATCC 10261 by broth microdilution method; type: organism-based; conditions: in vitro; summary of the method: as §3
[13] = Toxicity in Galleria mellonella larvae assessed as larval survival at 500 ug/ml after 24 hrs relative to control
Summary of the method: (§4)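 Ten healthy larvae per group, stored at 15°C in the dark. Each got a 20 µL injection into the haemocoel via the last left proleg, with compound freshly made in sterile water containing <1% v/v DMSO. Larvae were incubated at 30°C and survival scored every 24 h; death was no movement on stimulation plus cuticle discolouration. Controls were untreated, pierced-only and vehicle. Mean % survival of two independent experiments.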

[14] = Toxicity in Galleria mellonella larvae assessed as larval survival at 100 ug/ml after 24 hrs relative to control; summary of the method: as §4
[15] = Toxicity in Galleria mellonella larvae assessed as larval survival at 50 ug/ml after 24 hrs relative to control; summary of the method: as §4
[16] = Toxicity in Galleria mellonella larvae assessed as larval survival at 10 ug/ml after 24 hrs relative to control; summary of the method: as §4
[17] = Toxicity in Galleria mellonella larvae assessed as larval survival at 5 ug/ml after 24 hrs relative to control; summary of the method: as §4
[18] = Toxicity in Galleria mellonella larvae assessed as larval survival at 500 ug/ml after 48 hrs relative to control; summary of the method: as §4
[19] = Toxicity in Galleria mellonella larvae assessed as larval survival at 100 ug/ml after 48 hrs relative to control; summary of the method: as §4
[20] = Toxicity in Galleria mellonella larvae assessed as larval survival at 50 ug/ml after 48 hrs relative to control; summary of the method: as §4
[21] = Toxicity in Galleria mellonella larvae assessed as larval survival at 10 ug/ml after 48 hrs relative to control; summary of the method: as §4
[22] = Toxicity in Galleria mellonella larvae assessed as larval survival at 5 ug/ml after 48 hrs relative to control; summary of the method: as §4
[23] = Toxicity in Galleria mellonella larvae assessed as larval survival at 500 ug/ml after 72 hrs relative to control; summary of the method: as §4
[24] = Toxicity in Galleria mellonella larvae assessed as larval survival at 100 ug/ml after 72 hrs relative to control; summary of the method: as §4
[25] = Toxicity in Galleria mellonella larvae assessed as larval survival at 50 ug/ml after 72 hrs relative to control; summary of the method: as §4
[26] = Toxicity in Galleria mellonella larvae assessed as larval survival at 10 ug/ml after 72 hrs relative to control; summary of the method: as §4
[27] = Toxicity in Galleria mellonella larvae assessed as larval survival at 5 ug/ml after 72 hrs relative to control; summary of the method: as §4

## O=[N+]([O-])c1ccc(CNCCc2c[nH]c3ccccc23)cc1
[1]
  MBIC50: 32 µg/mL
[2]
  MBIC50: 32 µg/mL
[3]
  MIC50: > 128 µg/mL

## CN(C)c1ccc(CNCCc2c[nH]c3ccccc23)cc1
[1]
  MBIC50: 16 µg/mL
[2]
  MBIC50: 32 µg/mL
[3]
  MIC50: > 128 µg/mL

## Brc1cccc(CNCCc2c[nH]c3ccccc23)c1
[1]
  MBIC50: 32 µg/mL
[2]
  MBIC50: 4 µg/mL
[3]
  MIC50: 64 µg/mL (≈ 194 µM)

## O=[N+]([O-])c1ccc(/C=C/CNCCc2c[nH]c3ccccc23)cc1
[1]
  MBIC50: >128 µg/mL
[2]
  MBIC50: 8 µg/mL
[3]
  MIC50: > 128 µg/mL

## O=[N+]([O-])c1cccc(Cl)c1CNCCc1c[nH]c2ccccc12
[1]
  MBIC50: 8 µg/mL
[2]
  MBIC50: 16 µg/mL
[3]
  MIC50: > 128 µg/mL

## Clc1ccc(CNCCc2c[nH]c3ccccc23)cc1
[1]
  MBIC50: 32 µg/mL
[2]
  MBIC50: 16 µg/mL
[3]
  MIC50: 32 µg/mL (≈ 112 µM)

## O=C(NCCc1c[nH]c2ccccc12)c1ccccc1
[1]
  MBIC50: 32 µg/mL
[2]
  MBIC50: 32 µg/mL
[3]
  MIC50: > 128 µg/mL

## c1ccc2cc(CNCCc3c[nH]c4ccccc34)ccc2c1
[1]
  MBIC50: 2 µg/mL
[2]
  MBIC50: 8 µg/mL
[3]
  MIC50: 16 µg/mL (≈ 53.3 µM)
[4]
  MBIC50: 2 µg/mL
[5]
  MBIC50: 8 µg/mL
[6]
  MIC50: 128 µg/mL (≈ 426 µM)
[7]
  MBIC50: 2 µg/mL
[8]
  MBIC50: 8 µg/mL
[9]
  MIC50: 32 µg/mL (≈ 107 µM)
[10]
  MBIC50: 8 µg/mL
[11]
  MBIC50: 8 µg/mL
[12]
  MIC50: 32 µg/mL (≈ 107 µM)
[13]
  survival at 24 h: 100%
[14]
  survival at 24 h: 100%
[15]
  survival at 24 h: 90%
[16]
  survival at 24 h: 100%
[17]
  survival at 24 h: 100%
[18]
  survival at 48 h: 100%
[19]
  survival at 48 h: 100%
[20]
  survival at 48 h: 90%
[21]
  survival at 48 h: 100%
[22]
  survival at 48 h: 100%
[23]
  survival at 72 h: 100%
[24]
  survival at 72 h: 100%
[25]
  survival at 72 h: 90%
[26]
  survival at 72 h: 100%
[27]
  survival at 72 h: 100%

## OC(Cn1cncn1)(Cn1cncn1)c1ccc(F)cc1F [FLUCONAZOLE]
[1]
  MBIC50: >128 µg/mL
[2]
  MBIC50: 128 µg/mL
[3]
  MIC50: 0.5 µg/mL (≈ 1.63 µM)
[4]
  MBIC50: >64 µg/mL
[5]
  MBIC50: >64 µg/mL
[6]
  MIC50: 8 µg/mL (≈ 26.1 µM)
[7]
  MBIC50: >64 µg/mL
[8]
  MBIC50: >64 µg/mL
[9]
  MIC50: 0.125 µg/mL (≈ 0.408 µM)
[10]
  MBIC50: >64 µg/mL
[11]
  MBIC50: >64 µg/mL
[12]
  MIC50: 2 µg/mL (≈ 6.53 µM)

## O=C(NCCc1c[nH]c2ccccc12)c1cccnc1 [NICOTREDOLE]
[1]
  MBIC50: 64 µg/mL
[2]
  MBIC50: >128 µg/mL
[3]
  MIC50: > 128 µg/mL

## NCCc1c[nH]c2ccccc12 [TRYPTAMINE]
[1]
  MBIC50: >128 µg/mL
[2]
  MBIC50: 128 µg/mL
[3]
  MIC50: > 128 µg/mL
